# Laboratory results from ChEMBL document CHEMBL3232922, “Discovery and SAR of 6-alkyl-2,4-diaminopyrimidines as histamine H₄ receptor antagonists” (J Med Chem, 2014).
# Calls of active or inactive are those of the source. The rule behind the calls is not given here.
# Legend:
# [1] = tested on: Mus musculus; assay: Antipruritic activity against histamine-induced scratching C57/bl6 mouse model assessed as inhibition of itching at 5 to 20 mg/kg, po administered 30 mins prior to histamine challenge measured over 20 mins; format: functional, organism-based
# In short: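 Mice (n = 6–8 per group) were dosed orally in 20% hydroxypropyl-β-cyclodextran 30 min before intradermal histamine (100 μg). Magnets were placed on the ear and the mice were put in containers above a solenoid. Scratch-specific signals were counted automatically over 20 min immediately after the histamine injection.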
# [2] = Tmax in Sprague-Dawley rat at 10 mg/kg, po; format: ADME, organism-based; parameters: dose 10 mg/kg, route oral; settings: in vivo
# [3] = Half life in Sprague-Dawley rat at 200 mg/kg, po; format: ADME, organism-based; parameters: dose 200 mg/kg, route oral; settings: in vivo
# [4] = Tmax in mouse brain at 5 mg/kg, po administered as single dose by LC-MS/MS analysis; format: ADME, organism-based; parameters: dose 5 mg/kg, route oral
# In short: (§1)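 Mice received one oral dose of 5 mg/kg. Brain, liver and kidneys were surgically removed from three mice per time point for up to 96 h after dosing. Tissue drug levels were measured by LC–MS/MS with a lower limit of quantitation of 1 ng/g. Tmax and t1/2 are reported as means.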
# [5] = Half life in Sprague-Dawley rat at 500 mg/kg, po; format: ADME, organism-based; parameters: dose 500 mg/kg, route oral; settings: in vivo
# [6] = Binding affinity to dog histamine H4 receptor; parameters: species or system Canis lupus familiaris
# [7] = AUC in Sprague-Dawley rat at 200 mg/kg, po; format: ADME, organism-based; parameters: dose 200 mg/kg, route oral; settings: plasma
# [8] = Fraction unbound in human plasma; format: ADME, cell-free
# [9] = biological target: T1, Histamine H4 receptor (Homo sapiens, UniProt Q9H3N8); assay: Displacement of [3H]histamine from human recombinant histamine H4 receptor expressed in SK-N-MC cells after 45 mins by competition binding analysis; format: cell-based
# [10] = Cmax in Sprague-Dawley rat at 200 mg/kg, po; format: ADME, organism-based; parameters: dose 200 mg/kg, route oral; settings: in vivo
# [11] = Oral bioavailability in rat at 10 mg/kg; format: ADME, organism-based; settings: in vivo
# [12] = Tmax in Sprague-Dawley rat at 500 mg/kg, po; format: ADME, organism-based; parameters: dose 500 mg/kg, route oral; settings: in vivo
# [13] = tested on: Mus musculus; assay: Antiinflammatory activity in po dosed Balb/c mouse assessed as inhibition of LPS-induced TNF-alpha release at plasma concentration of 5.7 nM administered 30 mins prior to LPS challenge measured after 2 hrs by ELISA; format: functional, organism-based
# [14] = Tmax in Sprague-Dawley rat at 200 mg/kg, po; format: ADME, organism-based; parameters: dose 200 mg/kg, route oral; settings: in vivo
# [15] = Oral bioavailability in Sprague-Dawley rat at 200 mg/kg; format: ADME, organism-based; settings: in vivo
# [16] = Volume of distribution at steady state in rat at 2 mg/kg, iv; format: ADME, organism-based; parameters: dose 2 mg/kg, route intravenous; settings: in vivo, read-out: Vdss
# [17] = Half life in Sprague-Dawley rat at 10 mg/kg, po; format: ADME, organism-based; parameters: dose 10 mg/kg, route oral; settings: in vivo
# [18] = Volume of distribution at steady state in Sprague-Dawley rat at 2 mg/kg, iv; format: ADME, organism-based; parameters: dose 2 mg/kg, route intravenous; settings: Sprague-Dawley, in vivo, read-out: Vdss
# [19] = Volume of distribution at steady state in beagle dog at 2 mg/kg, iv; format: ADME, organism-based, Canis lupus familiaris; parameters: dose 2 mg/kg, route intravenous; settings: in vivo, read-out: Vdss
# [20] = Half life in mouse kidney at 5 mg/kg, po administered as single dose by LC-MS/MS analysis; format: ADME, organism-based; parameters: dose 5 mg/kg, route oral; in short: as §1
# [21] = AUC in Sprague-Dawley rat at 500 mg/kg, po; format: ADME, organism-based; parameters: dose 500 mg/kg, route oral; settings: plasma
# [22] = Volume of distribution at steady state in Balb/c mouse at 2 mg/kg, iv; format: ADME, organism-based; parameters: dose 2 mg/kg, route intravenous; settings: in vivo, read-out: Vdss
# [23] = Half life in beagle dog at 10 mg/kg, po; format: ADME, organism-based, Canis lupus familiaris; parameters: dose 10 mg/kg, route oral; settings: in vivo
# [24] = Oral bioavailability in Balb/c mouse at 5 mg/kg; format: ADME, organism-based; settings: in vivo
# [25] = Initial plasma concentration in beagle dog at 2 mg/kg, iv; format: ADME, organism-based, Canis lupus familiaris; parameters: dose 2 mg/kg, route intravenous
# [26] = Clearance in beagle dog at 2 mg/kg, iv; format: ADME, organism-based, Canis lupus familiaris; parameters: dose 2 mg/kg, route intravenous; settings: beagle, in vivo
# [27] = biological target: T2, Voltage-gated inwardly rectifying potassium channel KCNH2 (Homo sapiens, UniProt Q12809); assay: Inhibition of human ERG channel transfected in HEK293 cells assessed as reduction in delayed rectifier current by patch clamp assay; format: cell-based
# In short: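 The delayed rectifier current (IKr) was recorded in hERG-transfected HEK293 cells with the compound at 3 μM.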
# [28] = Half life in human microsomes; format: ADME, Microsome
# [29] = AUC in beagle dog at 10 mg/kg, po; format: ADME, organism-based, Canis lupus familiaris; parameters: dose 10 mg/kg, route oral; settings: plasma
# [30] = Clearance in rat at 2 mg/kg, iv; format: ADME, organism-based; parameters: dose 2 mg/kg, route intravenous; settings: in vivo
# [31] = Tmax in Balb/c mouse at 5 mg/kg, po; format: ADME, organism-based; parameters: dose 5 mg/kg, route oral; settings: in vivo
# [32] = Half life in rat liver microsomes; format: ADME
# [33] = Oral bioavailability in Sprague-Dawley rat at 500 mg/kg; format: ADME, organism-based; settings: in vivo
# [34] = biological target: T1, Histamine H4 receptor; assay: Antagonist activity at human histamine H4 receptor expressed in SK-N-MC cells assessed as reduction of histamine-induced inhibition of cAMP-mediated beta-galactosidase reporter gene activity treated 10 mins prior to histamine challenge by microplate reader analysis; format: functional, cell-based; settings: read-out: pA2 (converted)
# [35] = Binding affinity to monkey histamine H4 receptor; parameters: species or system Macaca mulatta
# [36] = biological target: T2, Voltage-gated inwardly rectifying potassium channel KCNH2; assay: Inhibition of human ERG channel up to 30 uM by astemizole binding assay
# [37] = AUC in Balb/c mouse at 2 mg/kg, iv; format: ADME, organism-based; parameters: dose 2 mg/kg, route intravenous; settings: plasma
# [38] = Toxicity in rabbit purkinje fibers; format: tissue-based, Oryctolagus cuniculus, Purkinje fiber; settings: ex_vivo
# [39] = Half life in mouse liver at 5 mg/kg, po administered as single dose by LC-MS/MS analysis; format: ADME, organism-based; parameters: dose 5 mg/kg, route oral; in short: as §1
# [40] = Permeability from apical to basolateral side in human Caco cells; format: ADME, cell-based; settings: Caco-2, read-out: permeability
# [41] = AUC in rat at 2 mg/kg, iv; format: ADME, organism-based; parameters: dose 2 mg/kg, route intravenous; settings: plasma
# [42] = Clearance in Sprague-Dawley rat at 2 mg/kg, iv; format: ADME, organism-based; parameters: dose 2 mg/kg, route intravenous; settings: Sprague-Dawley, in vivo
# [43] = Oral bioavailability in Sprague-Dawley rat at 10 mg/kg; format: ADME, organism-based; settings: in vivo
# [44] = Half life in Sprague-Dawley rat at 50 mg/kg, po; format: ADME, organism-based; parameters: dose 50 mg/kg, route oral; settings: in vivo
# [45] = Cmax in rat at 10 mg/kg, po; format: ADME, organism-based; parameters: dose 10 mg/kg, route oral; settings: in vivo
# [46] = AUC in Sprague-Dawley rat at 10 mg/kg, po; format: ADME, organism-based; parameters: dose 10 mg/kg, route oral; settings: plasma
# [47] = Tmax in beagle dog at 10 mg/kg, po; format: ADME, organism-based, Canis lupus familiaris; parameters: dose 10 mg/kg, route oral; settings: in vivo
# [48] = AUC in Balb/c mouse at 5 mg/kg, po; format: ADME, organism-based; parameters: dose 5 mg/kg, route oral; settings: plasma
# [49] = tested on: Salmonella typhimurium; assay: Genotoxicity in Salmonella typhimurium by Ames test; format: toxicity, organism-based; settings: salmonella enterica subsp. enterica serovar typhimurium
# [50] = Oral bioavailability in Balb/c mouse at 20 mg/kg; format: ADME, organism-based; settings: in vivo
# [51] = AUC in Balb/c mouse at 20 mg/kg, po; format: ADME, organism-based; parameters: dose 20 mg/kg, route oral; settings: plasma
# [52] = Half life in Sprague-Dawley rat at 2 mg/kg, iv; format: ADME, organism-based; parameters: dose 2 mg/kg, route intravenous; settings: Sprague-Dawley, in vivo
# [53] = Initial plasma concentration in Balb/c mouse at 2 mg/kg, iv; format: ADME, organism-based; parameters: dose 2 mg/kg, route intravenous
# [54] = Ratio of drug level in brain to plasma in mouse at 5 mg/kg, po administered as single dose […] by LC-MS/MS analysis; format: ADME, organism-based; parameters: dose 5 mg/kg, route oral; settings: brain and plasma
# [55] = Half life in Balb/c mouse at 5 mg/kg, po; format: ADME, organism-based; parameters: dose 5 mg/kg, route oral; settings: in vivo
# [56] = Clearance in Balb/c mouse at 2 mg/kg, iv; format: ADME, organism-based; parameters: dose 2 mg/kg, route intravenous; settings: in vivo
# [57] = Oral bioavailability in beagle dog at 10 mg/kg; format: ADME, organism-based, Canis lupus familiaris; settings: in vivo
# T2 sequence (Q12809 whole entry): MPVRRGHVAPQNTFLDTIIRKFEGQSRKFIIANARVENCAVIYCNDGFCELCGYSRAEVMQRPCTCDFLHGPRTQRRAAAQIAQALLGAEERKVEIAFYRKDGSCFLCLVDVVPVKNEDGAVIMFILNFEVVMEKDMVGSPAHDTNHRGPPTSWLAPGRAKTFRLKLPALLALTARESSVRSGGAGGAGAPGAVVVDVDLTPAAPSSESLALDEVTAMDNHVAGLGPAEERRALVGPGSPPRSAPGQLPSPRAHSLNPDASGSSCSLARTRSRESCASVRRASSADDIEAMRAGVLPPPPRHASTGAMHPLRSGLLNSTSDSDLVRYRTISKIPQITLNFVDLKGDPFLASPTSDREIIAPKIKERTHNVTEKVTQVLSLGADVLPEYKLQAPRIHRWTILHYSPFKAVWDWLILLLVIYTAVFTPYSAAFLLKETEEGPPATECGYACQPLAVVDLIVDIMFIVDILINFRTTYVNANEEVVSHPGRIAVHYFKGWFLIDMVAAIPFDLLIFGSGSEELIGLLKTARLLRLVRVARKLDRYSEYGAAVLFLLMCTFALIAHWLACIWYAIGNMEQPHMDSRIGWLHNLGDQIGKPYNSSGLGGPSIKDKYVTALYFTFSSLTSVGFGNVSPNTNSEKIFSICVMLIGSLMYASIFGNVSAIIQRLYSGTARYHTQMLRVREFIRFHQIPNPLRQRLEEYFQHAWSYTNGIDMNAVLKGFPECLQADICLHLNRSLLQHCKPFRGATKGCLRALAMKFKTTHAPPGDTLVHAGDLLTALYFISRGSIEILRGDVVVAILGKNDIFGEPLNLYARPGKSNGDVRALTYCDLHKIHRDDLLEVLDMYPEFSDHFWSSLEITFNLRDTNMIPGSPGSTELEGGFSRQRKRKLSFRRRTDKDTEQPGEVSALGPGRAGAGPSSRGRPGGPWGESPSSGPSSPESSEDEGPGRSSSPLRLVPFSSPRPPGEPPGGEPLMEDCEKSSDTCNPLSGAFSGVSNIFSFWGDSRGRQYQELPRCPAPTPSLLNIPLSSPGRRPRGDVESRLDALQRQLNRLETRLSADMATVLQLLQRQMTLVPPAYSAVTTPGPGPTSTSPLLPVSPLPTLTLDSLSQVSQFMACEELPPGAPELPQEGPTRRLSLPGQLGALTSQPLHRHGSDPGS
# T1 sequence (Q9H3N8 whole entry): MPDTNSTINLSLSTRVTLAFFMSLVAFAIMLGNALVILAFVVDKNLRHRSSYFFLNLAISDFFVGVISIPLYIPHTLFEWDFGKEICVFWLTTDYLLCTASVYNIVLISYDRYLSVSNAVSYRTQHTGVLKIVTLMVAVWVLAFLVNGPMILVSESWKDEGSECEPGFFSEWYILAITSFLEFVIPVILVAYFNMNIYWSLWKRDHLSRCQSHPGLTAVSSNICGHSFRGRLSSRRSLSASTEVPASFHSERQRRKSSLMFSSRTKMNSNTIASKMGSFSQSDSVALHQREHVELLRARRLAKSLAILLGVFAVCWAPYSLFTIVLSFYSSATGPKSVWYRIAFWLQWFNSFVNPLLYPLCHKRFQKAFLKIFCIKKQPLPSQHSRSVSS
smiles,measurement,setting,value
CC(C)c1cc(N2CC[C@@H](N)C2)nc(N)n1 [JNJ-39758979],inhibition,[1],Active
same,Tmax,[2],2 h
same,half-life,[3],6.16 h
same,Tmax,[4],6 h
same,half-life,[5],12 h
same,Ki,[6],≥ 10000 nM
same,AUC,[7],71.2 µM·h
same,fraction unbound,[8],0.81
same,Ki,[9],12.5 nM
same,Cmax,[10],4910 nM
same,bioavailability,[11],36%
same,Tmax,[12],8 h
same,inhibition,[13],Active
same,Tmax,[14],8 h
same,bioavailability,[15],51%
same,Vd,[16],19.9 L/kg
same,half-life,[17],5.7 h
same,Vd,[18],19.9 L/kg
same,Vd,[19],19.9 L/kg
same,half-life,[20],20.5 h
same,AUC,[21],184 µM·h
same,Vd,[22],31 L/kg
same,half-life,[23],11.2 h
same,bioavailability,[24],84%
same,C0,[25],4220 nM
same,clearance,[26],23.3 mL/min/kg
same,INH,[27],> 10 µM
same,half-life,[28],> 3 h
same,AUC,[29],31.6 µM·h
same,clearance,[30],36.7 mL/min/kg
same,Tmax,[31],2 h
same,half-life,[32],> 2 h
same,bioavailability,[33],53%
same,Kb,[34],12.6 nM
same,Ki,[35],25 nM
same,inhibition (INH),[36],Not Active
same,AUC,[37],3.27 µM·h
same,Activity,[38],Non-toxic
same,half-life,[39],22.3 h
same,Papp A→B,[40],23 ×10⁻⁶ cm/s
same,AUC,[41],1.4 µM·h
same,clearance,[42],91.7 mL/min/kg
same,bioavailability,[43],35%
same,half-life,[44],5.45 h
same,Cmax,[45],300 nM
same,AUC,[46],2.43 µM·h
same,Tmax,[47],0.8 h
same,AUC,[48],9.69 µM·h
same,Activity,[49],Non-toxic
same,bioavailability,[50],75%
same,AUC,[51],24.6 µM·h
same,half-life,[52],2.1 h
same,C0,[53],1020 nM
same,Kp,[54],22.7
same,half-life,[55],6.8 h
same,clearance,[56],40 mL/min/kg
same,bioavailability,[57],95%
